ChEMBL document CHEMBL1681713, “Lead detoxification activities and ADMET hepatotoxicities of a class of novel 5-(1-carbonyl-L-amino-acid)-2,2-dimethyl-[1,3]dithiolane-4-carboxylic acids” (Bioorg Med Chem Lett, 2011)

Legend:
[1] = tested on: Kidney; experiment: Toxicity in mouse assessed as effect on calcium level in kidney per gram of organ at 0.4 mmol/kg, ip qd for 5 days; format: organism-based; settings: in vivo, 120 h
[2] = Detoxification activity against lead-induced toxicity in mouse assessed as reduction lead level in feces at 0.4 mmol/kg, ip qd for 5 days measured 24 hrs last post dose by synchrotron X-ray fluorescence analysis; format: functional
Outline: (§1)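 Lead-loaded mice were given normal saline vehicle, DL-penicillamine or NaDMS (positive controls), or test agent, each at 0.4 mmol/kg; n = 12 per group. Lead was measured in feces and urine and reported as mean ± SD µg Pb/g excrement against the NS group.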

[3] = tested on: Brain; experiment: Detoxification activity against lead-induced toxicity in mouse assessed as reduction lead level in brain per gram of organ at 0.4 mmol/kg, ip qd for 5 days measured 24 hrs last post dose by synchrotron X-ray fluorescence analysis; format: functional
Outline: (§2)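 Lead-loaded mice were given normal saline vehicle (negative control) or test agent at 0.2, 0.4 or 0.6 mmol/kg. Lead was measured in liver, kidney, left femur and brain and reported as mean ± SD µg Pb/g organ against the NS group.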

[4] = tested on: Liver; experiment: Toxicity in mouse assessed as effect on manganese level in liver per gram of organ at 0.4 mmol/kg, ip qd for 5 days; format: organism-based; settings: in vivo, 120 h
[5] = tested on: Liver; experiment: Detoxification activity against lead-induced toxicity in mouse assessed as reduction lead level in liver per gram of organ at 0.4 mmol/kg, ip qd for 5 days measured 24 hrs last post dose by synchrotron X-ray fluorescence analysis; format: functional; outline: as §2
[6] = tested on: Mus musculus; experiment: Toxicity in mouse assessed as change in bodyweight at 0.4 mmol/kg, ip qd for 5 days; format: organism-based; settings: in vivo, 120 h
Outline: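 Lead-loaded mice were given normal saline vehicle or test agent at 0.4 mmol/kg. Body weights were recorded and compared with the NS group to assess growth.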

[7] = tested on: Kidney; experiment: Toxicity in mouse assessed as effect on zinc level in kidney per gram of organ at 0.4 mmol/kg, ip qd for 5 days; format: organism-based; settings: in vivo, 120 h
[8] = tested on: Brain; experiment: Toxicity in mouse assessed as effect on iron level in brain per gram of organ at 0.4 mmol/kg, ip qd for 5 days; format: organism-based; settings: in vivo, 120 h
[9] = tested on: Kidney; experiment: Toxicity in mouse assessed as effect on iron level in kidney per gram of organ at 0.4 mmol/kg, ip qd for 5 days; format: organism-based; settings: in vivo, 120 h
[10] = Detoxification activity against lead-induced toxicity in mouse assessed as reduction lead level in urine at 0.4 mmol/kg, ip qd for 5 days measured 24 hrs last post dose by synchrotron X-ray fluorescence analysis; format: functional; outline: as §1
[11] = tested on: Brain; experiment: Toxicity in mouse assessed as effect on calcium level in brain per gram of organ at 0.4 mmol/kg, ip qd for 5 days; format: organism-based; settings: in vivo, 120 h
[12] = tested on: Liver; experiment: Toxicity in mouse assessed as effect on copper level in liver per gram of organ at 0.4 mmol/kg, ip qd for 5 days; format: organism-based; settings: in vivo, 120 h
[13] = tested on: Kidney; experiment: Toxicity in mouse assessed as effect on manganese level in kidney per gram of organ at 0.4 mmol/kg, ip qd for 5 days; format: organism-based; settings: in vivo, 120 h
[14] = tested on: Liver; experiment: Toxicity in mouse assessed as effect on calcium level in liver per gram of organ at 0.4 mmol/kg, ip qd for 5 days; format: organism-based; settings: in vivo, 120 h
[15] = tested on: Kidney; experiment: Toxicity in mouse assessed as effect on copper level in kidney per gram of organ at 0.4 mmol/kg, ip qd for 5 days; format: organism-based; settings: in vivo, 120 h
[16] = tested on: Brain; experiment: Toxicity in mouse assessed as effect on zinc level in brain per gram of organ at 0.4 mmol/kg, ip qd for 5 days; format: organism-based; settings: in vivo, 120 h
[17] = tested on: Liver; experiment: Toxicity in mouse assessed as effect on iron level in liver per gram of organ at 0.4 mmol/kg, ip qd for 5 days; format: organism-based; settings: in vivo, 120 h
[18] = tested on: Kidney; experiment: Detoxification activity against lead-induced toxicity in mouse assessed as reduction lead level in kidney per gram of organ at 0.4 mmol/kg, ip qd for 5 days measured 24 hrs last post dose by synchrotron X-ray fluorescence analysis; format: functional; outline: as §2
[19] = tested on: Femur; experiment: Detoxification activity against lead-induced toxicity in mouse assessed as reduction lead level in femurs per gram of organ at 0.4 mmol/kg, ip qd for 5 days measured 24 hrs last post dose by synchrotron X-ray fluorescence analysis; format: functional; outline: as §2
[20] = tested on: Brain; experiment: Toxicity in mouse assessed as effect on manganese level in brain per gram of organ at 0.4 mmol/kg, ip qd for 5 days; format: organism-based; settings: in vivo, 120 h
[21] = tested on: Liver; experiment: Toxicity in mouse assessed as effect on zinc level in liver per gram of organ at 0.4 mmol/kg, ip qd for 5 days; format: organism-based; settings: in vivo, 120 h
[22] = tested on: Brain; experiment: Toxicity in mouse assessed as effect on copper level in brain per gram of organ at 0.4 mmol/kg, ip qd for 5 days; format: organism-based; settings: in vivo, 120 h
[23] = Apparent permeability from basolateral to apical side of human Caco2 cells at 4 mM up to 120 mins by HPLC analysis; format: ADME, cell-based; settings: Caco-2
Outline: (§3)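 Permeability measured across Caco-2 cell monolayers.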

[24] = Apparent permeability from apical to basolateral side of human Caco2 cells at 4 mM up to 120 mins by HPLC analysis; format: ADME, cell-based; settings: Caco-2; outline: as §3
[25] = tested on: Caco-2; experiment: Efflux ratio of permeability […] in human Caco2 cells at 4 mM up to 120 mins by HPLC analysis; format: ADME, cell-based; settings: caco-2, 2 h, 4000 µM; outline: as §3

Structure (SMILES) | Activity [1] [µg/g] | Activity [2] [µg/g] | Activity [3] [µg/g] | Activity [4] [µg/g] | Activity [5] [µg/g] | Activity [6] [g] | Activity [7] [µg/g] | Activity [8] [µg/g] | Activity [9] [µg/g] | Activity [10] [µg/g] | Activity [11] [µg/g] | Activity [12] [µg/g] | Activity [13] [µg/g] | Activity [14] [µg/g] | Activity [15] [µg/g] | Activity [16] [µg/g] | Activity [17] [µg/g] | Activity [18] [µg/g] | Activity [19] [µg/g] | Activity [20] [µg/g] | other results
CC(C)C[C@H](NC(=O)C1SC(C)(C)SC1C(=O)O)C(=O)O (some centres undefined) | 76.48 | 3.99 | 1.44 | 1.41 | 3.64 | 29.7 | 26.99 | 57.49 | 93.02 | 3.44 | 69.29 | 3.59 | 1.41 | 59.8 | 3.65 | 32.49 | 153.8 | 7.32 | 16.33 | 0.7 | Activity [21]: 37.88 µg/g; Activity [22]: 2.6 µg/g
CC1(C)SC(C(=O)O)C(C(=O)N[C@@H](CCC(N)=O)C(=O)O)S1 (some centres undefined) | 76.93 | 4.5 | 1.02 | 1.37 | 3.07 | 29.6 | 28.09 | 57.66 | 94.48 | 2.89 | 71.82 | 3.76 | 1.33 | 59.07 | 3.59 | 34.68 | 153.02 | 6.86 | 14.59 | 0.69 | Activity [21]: 37.85 µg/g; Activity [22]: 2.64 µg/g
O=C([O-])C(S)C(S)C(=O)[O-].[Na+].[Na+] (centres undefined) |  | 4.59 | 1.72 |  | 4.75 |  |  |  |  | 1.79 |  |  |  |  |  |  |  | 6.23 | 14.31 |  | Papp B→A at 2 h, 4000 µM [23]: 10 ×10⁻⁶ cm/s; Papp A→B at 2 h, 4000 µM [24]: 11 ×10⁻⁶ cm/s; Ratio [25]: 1.1
CC(C)[C@H](NC(=O)C1SC(C)(C)SC1C(=O)O)C(=O)O (some centres undefined) | 76.97 | 4.76 | 1.49 | 1.4 | 3.19 | 29.9 | 27.64 | 57.35 | 95.56 | 2.65 | 72 | 3.51 | 1.4 | 60.24 | 3.62 | 34.51 | 155.25 | 6.16 | 14.93 | 0.76 | Activity [21]: 36.49 µg/g; Activity [22]: 2.55 µg/g
CC(C)(S)C(N)C(=O)O (racemic) [DL-PENICILLAMINE] |  | 3.26 | 1.61 |  | 3.52 |  |  |  |  | 1.94 |  |  |  |  |  |  |  | 7.24 | 14.99 |  | Papp B→A at 2 h, 4000 µM [23]: 11.5 ×10⁻⁶ cm/s; Papp A→B at 2 h, 4000 µM [24]: 13.1 ×10⁻⁶ cm/s; Ratio [25]: 1.14
CC1(C)SC(C(=O)O)C(C(=O)N[C@@H](CO)C(=O)O)S1 (some centres undefined) | 75.89 | 4.41 | 1.05 | 1.37 | 3.21 | 31.5 | 28.1 | 56.47 | 93.69 | 2.83 | 68.08 | 3.73 | 1.42 | 59.65 | 3.73 | 34.09 | 153.39 | 6.43 | 14.7 | 0.78 | Activity [21]: 37 µg/g; Activity [22]: 2.39 µg/g
CC1(C)SC(C(=O)O)C(C(=O)N[C@@H](CCC(=O)O)C(=O)O)S1 (some centres undefined) | 77.45 | 4.49 | 1.22 | 1.4 | 5.64 | 30.5 | 28.16 | 57.57 | 93.97 | 2.65 | 69.99 | 3.72 | 1.35 | 60.4 | 3.73 | 34.99 | 154.4 | 7.21 | 13.69 | 0.77 | Activity [21]: 38.01 µg/g; Activity [22]: 2.5 µg/g
CC1(C)SC(C(=O)O)C(C(=O)N[C@@H](Cc2c[nH]c3ccccc23)C(=O)O)S1 (some centres undefined) | 76.92 | 4.14 | 1.21 | 1.4 | 5.59 | 30.8 | 27.99 | 56.94 | 93.07 | 2.84 | 69.35 | 3.76 | 1.4 | 59.69 | 3.69 | 33.04 | 153.84 | 7.5 | 17.66 | 0.78 | Activity [21]: 36.96 µg/g; Activity [22]: 2.39 µg/g
CC1(C)SC(C(=O)O)C(C(=O)N[C@@H](Cc2ccccc2)C(=O)O)S1 (some centres undefined) | 76.76 | 4.85 | 1.11 | 1.31 | 4.6 | 29.9 | 27.57 | 56.31 | 94.82 | 1.72 | 69.84 | 3.63 | 1.43 | 60.61 | 3.59 | 34.51 | 154.97 | 6.61 | 16.75 | 0.75 | Activity [21]: 36.69 µg/g; Activity [22]: 2.59 µg/g
CC1(C)SC(C(=O)O)C(C(=O)NCC(=O)O)S1 (centres undefined) | 76.17 | 4.53 | 1.39 | 1.29 | 3.29 | 30.4 | 27.68 | 57.03 | 94.4 | 2.07 | 71.4 | 3.58 | 1.31 | 60.01 | 3.62 | 34.31 | 154.3 | 6.68 | 20.82 | 0.74 | Activity [21]: 36.35 µg/g; Activity [22]: 2.5 µg/g
